# Calls of active or inactive are those of the source. No cut-off for these calls is given here.
# How the values were obtained:
# Endothelial lipase [1] = target: T1, Endothelial lipase (Homo sapiens, UniProt Q9Y5X9); assay: Inhibition of human endothelial lipase derived from human HT1080 cell conditioned media using PED-A1 as substrate incubated for 20 mins and measured every 20 secs for 10 mins by FRET assay
# T1 sequence (Q9Y5X9 whole entry): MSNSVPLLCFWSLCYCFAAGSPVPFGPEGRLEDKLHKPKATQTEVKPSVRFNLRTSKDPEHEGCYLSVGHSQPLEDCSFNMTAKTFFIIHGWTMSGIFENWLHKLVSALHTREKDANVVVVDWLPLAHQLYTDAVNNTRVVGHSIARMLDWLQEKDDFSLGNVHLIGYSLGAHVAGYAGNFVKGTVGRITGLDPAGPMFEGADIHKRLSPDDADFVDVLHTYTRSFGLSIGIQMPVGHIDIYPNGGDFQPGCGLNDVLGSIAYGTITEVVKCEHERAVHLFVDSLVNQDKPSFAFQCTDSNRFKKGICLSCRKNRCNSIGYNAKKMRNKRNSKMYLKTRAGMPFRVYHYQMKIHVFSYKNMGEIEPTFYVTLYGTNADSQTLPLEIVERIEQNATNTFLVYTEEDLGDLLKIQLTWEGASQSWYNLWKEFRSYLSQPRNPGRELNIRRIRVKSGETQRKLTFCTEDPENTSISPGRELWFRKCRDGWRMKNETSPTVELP
# How it was run: (§1)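 IC50s were calculated from mean inhibition values of duplicate determinations.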
# [2] = target: T2, Hepatic triacylglycerol lipase (Homo sapiens, UniProt P11150); assay: Inhibition of human hepatic lipase expressed in African green monkey COS7 cells using PED-A1 as substrate incubated for 20 mins and measured every 20 secs for 10 mins by FRET assay; assay type: cell-based; how it was run: as §1
# T2 sequence (P11150 whole entry): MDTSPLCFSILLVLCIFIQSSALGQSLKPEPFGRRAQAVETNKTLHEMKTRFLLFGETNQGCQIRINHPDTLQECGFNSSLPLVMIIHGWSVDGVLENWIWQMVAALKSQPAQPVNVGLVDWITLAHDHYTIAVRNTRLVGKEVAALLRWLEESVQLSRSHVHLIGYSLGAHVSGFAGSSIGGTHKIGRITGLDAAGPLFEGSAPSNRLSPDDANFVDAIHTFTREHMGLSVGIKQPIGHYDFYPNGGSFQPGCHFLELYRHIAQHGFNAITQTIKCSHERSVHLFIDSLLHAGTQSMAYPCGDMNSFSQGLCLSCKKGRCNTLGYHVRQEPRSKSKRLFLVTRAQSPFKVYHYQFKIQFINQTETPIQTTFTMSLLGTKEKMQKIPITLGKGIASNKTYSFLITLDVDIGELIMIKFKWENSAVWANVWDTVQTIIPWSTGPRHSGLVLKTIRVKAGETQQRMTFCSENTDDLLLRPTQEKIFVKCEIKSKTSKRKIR
# Endothelial lipase [3] = target: T3, Endothelial lipase (Mus musculus, UniProt Q9WVG5); assay: Inhibition of mouse endothelial lipase expressed in HEK293F cells using D31-POPC-HDL as substrate incubated for 2 hrs in presence of mouse plasma by LC/MS analysis
# T3 sequence (Q9WVG5 whole entry): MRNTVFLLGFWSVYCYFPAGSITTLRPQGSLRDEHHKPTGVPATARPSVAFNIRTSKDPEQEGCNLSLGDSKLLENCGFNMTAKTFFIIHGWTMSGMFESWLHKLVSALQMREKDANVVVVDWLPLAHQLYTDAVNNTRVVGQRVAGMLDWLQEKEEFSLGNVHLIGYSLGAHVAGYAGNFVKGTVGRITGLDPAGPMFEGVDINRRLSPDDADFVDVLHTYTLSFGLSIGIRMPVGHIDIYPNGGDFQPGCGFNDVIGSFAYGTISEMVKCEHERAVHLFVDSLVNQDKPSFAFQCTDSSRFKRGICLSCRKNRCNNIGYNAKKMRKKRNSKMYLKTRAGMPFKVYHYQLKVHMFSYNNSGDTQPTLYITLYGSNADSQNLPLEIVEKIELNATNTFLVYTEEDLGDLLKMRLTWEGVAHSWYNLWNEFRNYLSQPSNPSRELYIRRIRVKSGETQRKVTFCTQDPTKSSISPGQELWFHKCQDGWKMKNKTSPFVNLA
# How it was run: (§2)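 IC50 values were derived from the means of duplicate inhibition measurements.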
# [4] = Cmax in Balb/c mouse at 10 mg/kg, po; assay type: ADME, organism-based; design: dose 10 mg/kg, route oral; details: in vivo
# How it was run: (§3)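 Oral PK in fasted male balb/c mice. Dosing vehicle was ethanol/PEG 400/water (10:60:30).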
# [5] = Plasma concentration in Balb/c mouse at 10 mg/kg, po measured after 7 hrs; assay type: ADME, organism-based; how it was run: as §3
# [6] = Plasma concentration in Balb/c mouse at 10 mg/kg, po measured after 24 hrs; assay type: ADME, organism-based; how it was run: as §3
# [7] = Tmax in Balb/c mouse at 10 mg/kg, po; assay type: ADME, organism-based; details: in vivo; how it was run: as §3
# [8] = Total AUC in Balb/c mouse at 10 mg/kg, po measured after 24 hrs; assay type: ADME, organism-based; design: dose 10 mg/kg, time AUCmax, route oral; details: in vivo; how it was run: as §3
# [9] = Metabolic stability in Balb/c mouse liver microsomes assessed as parent compound remaining at 0.5 uM measured after 10 mins; assay type: ADME, Microsome; details: read-out: Stability
# How it was run: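 Test compound at 0.5 μM was incubated for 10 min with mouse liver microsomes. The read-out is the percentage of parent remaining.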
# [10] = Permeability of compound at pH 5.5 by PAMPA; assay type: ADME; details: read-out: permeability
# How it was run: (§4)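 Permeability was measured by parallel artificial membrane permeability assay (PAMPA) at pH 5.5 and pH 7.4. Values are reported in nm/s.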
# Homo sapiens = organism: Homo sapiens; assay: Selectivity index, ratio of IC50 for inhibition of human hepatic lipase expressed in African green monkey COS7 cells to IC50 for inhibition of human endothelial lipase derived from human HT1080 cell conditioned media; assay type: cell-based
# Endothelial lipase [11] = target: T1, Endothelial lipase; assay: Inhibition of human endothelial lipase using D31-POPC-HDL as substrate incubated for 2 hrs in presence of human serum by LC/MS analysis; how it was run: as §2
# Endothelial lipase [12] = target: T3, Endothelial lipase; assay: Inhibition of endothelial lipase in hepatic lipase knock-out mouse plasma using D31-POPC-HDL as substrate incubated for 2 hrs by LC/MS analysis; assay type: cell-free; how it was run: as §2
# [13] = Cmax in Balb/c mouse at 20 mg/kg, po; assay type: ADME, organism-based; design: dose 20 mg/kg, route oral; details: in vivo; how it was run: as §3
# [14] = Plasma concentration in Balb/c mouse at 20 mg/kg, po measured after 7 hrs; assay type: ADME, organism-based; how it was run: as §3
# [15] = Plasma concentration in Balb/c mouse at 20 mg/kg, po measured after 24 hrs; assay type: ADME, organism-based; how it was run: as §3
# [16] = Tmax in Balb/c mouse at 20 mg/kg, po; assay type: ADME, organism-based; details: in vivo; how it was run: as §3
# [17] = Half life in Balb/c mouse at 20 mg/kg, po; assay type: ADME, organism-based; details: in vivo; how it was run: as §3
# [18] = Total AUC in Balb/c mouse at 20 mg/kg, po measured after 24 hrs; assay type: ADME, organism-based; design: dose 20 mg/kg, time AUCmax, route oral; details: in vivo; how it was run: as §3
# [19] = Cmax in Balb/c mouse at 30 mg/kg, po; assay type: ADME, organism-based; design: dose 30 mg/kg, route oral; details: in vivo; how it was run: as §3
# [20] = Plasma concentration in Balb/c mouse at 30 mg/kg, po measured after 7 hrs; assay type: ADME, organism-based; how it was run: as §3
# [21] = Plasma concentration in Balb/c mouse at 30 mg/kg, po measured after 24 hrs; assay type: ADME, organism-based; how it was run: as §3
# [22] = Tmax in Balb/c mouse at 30 mg/kg, po; assay type: ADME, organism-based; details: in vivo; how it was run: as §3
# [23] = Half life in Balb/c mouse at 30 mg/kg, po; assay type: ADME, organism-based; details: in vivo; how it was run: as §3
# [24] = Total AUC in Balb/c mouse at 30 mg/kg, po measured after 24 hrs; assay type: ADME, organism-based; design: dose 30 mg/kg, route oral, time AUCmax; details: in vivo; how it was run: as §3
# [25] = Half life in Balb/c mouse at 10 mg/kg, po; assay type: ADME, organism-based; details: in vivo; how it was run: as §3
# [26] = Ratio of total AUC in Balb/c mouse at 20 mg/kg, po to total AUC in Balb/c mouse at 10 mg/kg, po measured after 24 hrs; assay type: ADME, organism-based; details: in vivo
# How it was run: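 Ratio of AUCtotal between 20 and 10 mg/kg oral doses in fasted male balb/c mice. Vehicle was ethanol/PEG 400/water (10:60:30).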
# [27] = Ratio of Cmin in Balb/c mouse at 20 mg/kg, po bid to IC50 for inhibition of mouse endothelial lipase expressed in HEK293F cells using D31-POPC-HDL as substrate incubated for 2 hrs in presence of mouse plasma by LC/MS analysis; assay type: organism-based; details: in vivo
# [28] = Cmin in C57BL/6 mouse at 20 mg/kg, po bid measured after 8 hrs; assay type: ADME, organism-based; details: in vivo, read-out: Cmin
# How it was run: (§5)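 Satellite PK cohort of wild-type C57BL/6 mice given 20 mg/kg p.o. b.i.d. over 4 days. Plasma levels were taken at 8, 24 and 102 h.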
# [29] = Cmin in C57BL/6 mouse at 20 mg/kg, po bid measured after 24 hrs; assay type: ADME, organism-based; details: in vivo, read-out: Cmin; how it was run: as §5
# [30] = Cmin in C57BL/6 mouse at 20 mg/kg, po bid measured after 102 hrs; assay type: ADME, organism-based; details: in vivo, read-out: Cmin; how it was run: as §5
# Mus musculus [31] = assay: Effect on in LDL-C level in C57BL/6 mouse plasma at 20 mg/kg, po bid measured after 1 to 4 days by FPLC analysis; assay type: functional, organism-based
# How it was run: (§6)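 Wild-type C57BL/6 mice were dosed at 20 mg/kg p.o. b.i.d. for 4 days alongside a vehicle control group. Lipoprotein profiles were obtained by FPLC on day 1 and day 4, using plasma pooled from 8 mice.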
# Mus musculus [32] = assay: Increase in HDL-C level in C57BL/6 mouse plasma at 20 mg/kg, po bid measured after 1 to 4 days by FPLC analysis; assay type: functional, organism-based; how it was run: as §6
# [33] = Ratio of Cmin in C57BL/6 mouse at 20 mg/kg, po bid measured after 8 hrs to IC50 for inhibition of mouse endothelial lipase expressed in HEK293F cells using D31-POPC-HDL as substrate incubated for 2 hrs in presence of mouse plasma by LC/MS analysis; assay type: organism-based; details: in vivo
# [34] = Ratio of Cmin in C57BL/6 mouse at 20 mg/kg, po bid measured after 24 hrs to IC50 for inhibition of mouse endothelial lipase expressed in HEK293F cells using D31-POPC-HDL as substrate incubated for 2 hrs in presence of mouse plasma by LC/MS analysis; assay type: organism-based; details: in vivo
# [35] = Ratio of Cmin in C57BL/6 mouse at 20 mg/kg, po bid measured after 102 hrs to IC50 for inhibition of mouse endothelial lipase expressed in HEK293F cells using D31-POPC-HDL as substrate incubated for 2 hrs in presence of mouse plasma by LC/MS analysis; assay type: organism-based; details: in vivo
# [36] = Permeability of compound at pH 7.4 by PAMPA; assay type: ADME; details: read-out: permeability; how it was run: as §4
smiles,measurement,setting,value
COCCS(=O)(=O)C(C(=O)NCC(=O)NC1CC1)c1nc2ccc(-c3ccc(F)nc3)cc2s1 (configuration not stated),IC50,Endothelial lipase [1],0.0046 µM
same,IC50,[2],0.23 µM
same,IC50,Endothelial lipase [3],0.12 µM
same,Cmax,[4],39 µM
same,concentration at 7 h,[5],1.7 µM
same,concentration at 24 h,[6],0.014 µM
same,Tmax,[7],1 h
same,AUC at 24 h,[8],111 µM·h
same,"remaining at 10 min, 0.5 µM",[9],81%
same,Papp,[10],94 nm/s
same,Ratio IC50,Homo sapiens,84
same,IC50,Endothelial lipase [11],0.083 µM
same,IC50,Endothelial lipase [12],0.31 µM
same,Cmax,[13],143 µM
same,concentration at 7 h,[14],7.4 µM
same,concentration at 24 h,[15],0.045 µM
same,Tmax,[16],0.5 h
same,half-life,[17],2.3 h
same,AUC at 24 h,[18],400 µM·h
same,Cmax,[19],142 µM
same,concentration at 7 h,[20],2.42 µM
same,concentration at 24 h,[21],0.025 µM
same,Tmax,[22],0.25 h
same,half-life,[23],2.3 h
same,AUC at 24 h,[24],240 µM·h
same,half-life,[25],2.2 h
same,Ratio,[26],3.6
same,Ratio,[27],23
same,concentration at 8 h,[28],5.2 µM
same,concentration at 24 h,[29],1.8 µM
same,concentration at 102 h,[30],6.5 µM
same,Activity,Mus musculus [31],inactive
same,Activity,Mus musculus [32],inactive
same,Ratio,[33],> 15
same,Ratio,[34],> 15
same,Ratio,[35],> 15
CS(=O)(=O)C(C(=O)NCCS(N)(=O)=O)c1nc2ccc(-c3ccc(C(=O)N4CCOCC4)cc3)cc2s1 (configuration not stated),IC50,Endothelial lipase [1],0.01 µM
same,IC50,[2],0.28 µM
same,IC50,Endothelial lipase [3],0.32 µM
same,Cmax,[4],0.036 µM
same,concentration at 7 h,[5],0.008 µM
same,concentration at 24 h,[6],0.005 µM
same,Tmax,[7],2.6 h
same,AUC at 24 h,[8],0.16 µM·h
same,"remaining at 10 min, 0.5 µM",[9],100%
same,Papp,[10],12 nm/s
same,Papp,[36],13 nm/s
O=C(CNC(=O)C(c1nc2ccc(-c3ccc(F)nc3)cc2s1)S(=O)(=O)Cc1ccccc1)NC1CC1 (configuration not stated),IC50,Endothelial lipase [1],0.025 µM
same,IC50,[2],0.007 µM
same,IC50,Endothelial lipase [3],0.094 µM
same,Ratio IC50,Homo sapiens,0.3
same,IC50,Endothelial lipase [11],0.065 µM

# Reference: ChEMBL document CHEMBL4387752, “Identification of substituted benzothiazole sulfones as potent and selective inhibitors of endothelial lipase” (Bioorg Med Chem Lett, 2019)
